# Bioassay records as filed in PubChem.
# E coli RNAP: Escherichia coli RNA polymerase inhibition; P0A8V2; E. coli RNA polymerase, fluorescence transcription assay; inhibition, %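 (tested at 10 µM)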; 62,000 tested, 0.2% active; in the data active means inhibition above about 20%;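 further: 0% = enzyme without compound and 100% = no enzyme blank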
# MMP-13 inhibitor: MMP13 (human) collagenase inhibition. P45452. AID 570. inhibition, % at 4 µM. MMP-13 fTHP FRET cleavage, Mca fluorescence. 65,000 tested, 0.07% active;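 active means inhibition above the mean of compound-free control plate wells plus 3 SD, cut at about 14% in these data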;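 further: 0% = DMSO wells and 100% = wells with reference MMP-13 inhibitor after basal subtraction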
# BAP1 inh: inhibitors of human BAP1 deubiquitinase | Q92560 | recombinant BAP1, Ub-AMC hydrolysis fluorescence kinetic; active compounds read low | calls only at 20 µM | 72,000 tested, 0.48% active | AID 436;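 active means activity remaining at or below 50% of control, provided the compound also passes the data quality filters; inactive means the rest, including low values that fail the filters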;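 further: 100% = DMSO wells rate and 0% = substrate alone blank rate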
# tolC growth inh: growth inhibitors of E. coli BW25113 tolC mutant; growth inhibition, % at 10 µM (by protocol); OD615; AID 573; 65,000 tested, 2.2% active;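 active means growth inhibition at or above a cutoff equal to the mean over every tested compound plus 3 SD, cut at about 60% in these data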;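 further: growth measured after 20 h incubation at 37 °C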
#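 signal = optical density read at 615 nm | test system = E. coli ΔtolC::kan strain BW25113 | timing = 20 h compound exposure of bacteria at 37 °C | buffer or medium = LB medium plus 50 µg/mL kanamycin | compound dosing = 10 µM final, single dose | evaluation = % inhibition of E. coli growth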
# AP complement: orthogonal test for alternative complement pathway inhibitors; inhibition, % at 5 µM; Human serum alternative complement pathway, LPS-coated ELISA, C3 deposition; tested in compound mixtures; 62,000 tested, 0.08% active;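 active means inhibition above 30% in each of the two pooled mixtures holding the compound, so the lower value exceeds 30%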;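 further: 0% = serum in Mg-EGTA without compound and 100% = EDTA serum blank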
#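 Assay system: human serum alternative complement pathway, C3 deposition on LPS-coated wells; Dosing: 5 µM per compound in ten-compound mixtures; Detection: Anti-C3 ELISA, OD 450 nm; Buffer or medium: Mg2+-EGTA GVB++ buffer containing human serum at 1:15 dilution; Timing: 1 h at 37 °C; Replication: two different pools per compound.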
# Ecoli WT expand: growth inhibitors of E. coli BW25113 wild type; OD600 absorbance; 98,000 tested, 0.15% active; AID 710; growth inhibition, % at 100 µM;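 active means growth inhibition above about 50% at one test dose, limit read from the data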;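 further: growth measured after 20 h incubation at 37 °C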
# BAP1 inh confirm: BAP1 (human) enzyme inhibition, confirmed. purified BAP1, Ub-ethyl ester hydrolysis, HPLC; active compounds read low. shares compounds with BAP1 inh. 310 tested, 8% active. % of control activity, % at 20 µM. AID 753;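 active means percent of control activity at or below 60%; inconclusive means HPLC trace unusable from injection failure or solvent front hiding peaks; inactive means the rest, plus ubiquitin peak ratio over a set limit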
# An asterisk follows results filed as active; i = inactive; u = inconclusive; x = no result given; + = active, no number. Many of the other results were omitted from the sample, so hits are more common in it than they were.
SMILES,E coli RNAP,MMP-13 inhibitor,BAP1 inh,tolC growth inh,AP complement,Ecoli WT expand,BAP1 inh confirm
O=C(Oc1ccc(-c2nc3ccc([N+](=O)[O-])cc3[nH]2)cc1)C1CCCCC1,x,x,i,x,x,x,x
N#Cc1c(NC(=O)CSc2nnnn2C2CCCCC2)sc2c1CCCC2,-2.4,2.8,+,-7.0,-11.1,2.0,61.7
Clc1cc(-n2nc(-c3ccccc3)cc2-c2ccccc2)ncn1,x,x,i,x,x,x,x
CCCC(c1nnnn1CC(=O)OCC)N(Cc1cc2c(C)cc(C)cc2[nH]c1=O)C1CCCC1 (centres undefined),3.0,-3.2,+,12.7,14.1,-11.0,98.3
Cc1ccc(C)c(S(=O)(=O)N2CCC(c3nc4c(nnn4Cc4ccc(F)cc4)c(=O)[nH]3)CC2)c1,7.8,2.9,+,27.0,13.1,-1.0,134.8
CSC1=C(C#N)C2(CCCC2)C(C#N)=C(N)N1,7.9,-1.5,+,19.8,4.9,x,77.0
COc1ccc(C2c3c(-c4ccccc4O)n[nH]c3C(=O)N2CCc2ccc(OC)c(OC)c2)cc1 (centres undefined),-0.5,-2.5,i,58.6,8.0,-11.0,x
O=C1c2ccc(Br)cc2C(=O)N1c1cccc(C(F)(F)F)c1,x,x,i,x,x,x,x
CCCC(=O)N1CCN(c2ccc(C(=O)CC)cc2F)CC1,x,x,i,x,x,x,x
CCOC(=O)c1c(NC(=O)CSc2nnc(CNc3ccc(F)cc3)o2)sc(C(C)=O)c1C,6.9,-2.0,+,27.0,2.4,-7.0,68.0
COc1ccc(CCNC(=O)C(C(C)C)N2C(=O)c3ccccc3C2=O)cc1OC (centres undefined),x,x,i,x,x,x,x
CSc1ccc(S(=O)(=O)Nc2ccc3c(c2)OCCO3)cc1,5.5,0.5,i,28.9,-0.5,5.0,x
COc1cc(C2C(C#N)=C(N)N(c3cccnc3)C3=C2C(=O)CCC3)ccc1O (centres undefined),x,x,x,x,x,9.0,x
O=C(Nc1nnc(-c2ccco2)s1)C1CCN(S(=O)(=O)c2ccc(Cl)cc2)CC1,-2.4,-11.4,+,28.9,-30.6,-5.0,u
CC1CCN(S(=O)(=O)c2ccc(NC(=O)Cn3nnc(-c4ccccc4F)n3)cc2)CC1,-6.2,7.0,+,12.6,-9.4,-7.0,134.7
Cc1ccc(-c2cc(C(F)(F)F)n3ncc(C(=O)NCc4ccco4)c3n2)cc1,6.8,-5.6,+,12.2,1.0,-5.0,u
COc1cc(NC(=O)CN2C(=O)NC(C)(CCC(C)C)C2=O)cc(OC)c1 (centres undefined),7.0,3.9,i,13.5,7.4,2.0,x
O=C(NC12CC3CC(CC(C3)C1)C2)c1cc2nc(-c3ccco3)cc(C(F)(F)F)n2n1,8.0,-40.6,+,53.5,8.3,-5.0,79.2
O=C(Nc1nc(-c2cccs2)cs1)c1ccc(S(=O)(=O)N2CCCCC2)cc1,10.5,7.3,+,30.4,16.3,-8.0,89.1
CCCc1ccc(Oc2c(C)oc3cc(OCC)ccc3c2=O)cc1,x,x,i,x,x,x,x
CCCCCCn1c(SCCCC)nc2c1c(=O)[nH]c(=O)n2C,7.8,3.0,+,26.3,-7.0,-3.0,86.9
O=C(NCc1ccccc1)c1ccc(S(=O)(=O)N2CCCc3ccccc32)cc1,x,x,x,x,x,-17.0,x
Cn1cc(/C=N/n2cnc3scc(-c4ccccc4)c3c2=O)c2ccccc21,-2.5,-2.5,+,4.9,8.4,-12.0,91.1
COc1ccc(-c2cc(C(F)(F)F)n3nc(C(=O)NCc4ccco4)cc3n2)cc1,-4.5,-139.8,+,6.0,3.7,-5.0,110.7
CN(C)c1ccc(C(=O)Nc2nnc(-c3ccc(Cl)cc3)o2)cc1,1.2,-1.6,i,47.3,10.1,-18.0,x
SMILES,E coli RNAP,MMP-13 inhibitor,BAP1 inh,tolC growth inh,AP complement,Ecoli WT expand,BAP1 inh confirm
Cc1ccc(Cn2nnc3c(=O)[nH]c(C4CCN(S(=O)(=O)c5cc(C)ccc5C)CC4)nc32)cc1,5.9,-4.0,+,57.9,4.9,-8.0,131.3
Cc1ccc(C2CC(C(F)(F)F)n3nc(C(N)=O)cc3N2)cc1 (centres undefined),x,x,i,x,x,x,x
Cc1oc2c(CN3CCCC3)c(O)ccc2c(=O)c1-c1ccc(Cl)cc1,-5.1,-109.7,x,40.4,9.6,2.0,x
N#Cc1c(NC(=O)COC(=O)C2CC3C=CC2C3)oc(-c2ccccc2)c1-c1ccccc1 (centres undefined),5.8,-0.8,+,31.6,-1.1,-13.0,41.9*
CCOC(=O)c1oc2ccccc2c1NC(=O)COc1ccc(F)cc1,2.2,-3.7,+,-6.6,10.4,1.0,153.7
COc1ccc(C(=O)Nc2ccc(NC(=O)c3ccc(C(C)(C)C)cc3)cc2)cc1[N+](=O)[O-],x,x,i,x,x,x,x
O=C(C1CCN(c2nnc(-n3cccc3)s2)CC1)N1CCN(c2cccc(C(F)(F)F)c2)CC1,6.2,0.8,+,8.8,1.5,-6.0,100.7
CCN1C(=O)c2cccc3c(NC(=O)c4ccc(Cc5ccccc5)cc4)ccc1c23,x,x,i,x,x,x,x
COc1ccc2c(C=Nc3c(C)n(C)n(-c4ccccc4)c3=O)c(O)n(Cc3ccco3)c(=O)c2c1,0.1,7.9,+,4.5,6.9,-10.0,101.3
CC(=O)NC(=O)c1cc2ccccc2oc1=Nc1ccc(I)cc1,x,x,i,x,x,x,x
Cn1c(C(=O)N2CCCc3ccccc32)cc2c(=O)n3ccccc3nc21,6.1,-9.1,+,1.2,1.7,-3.0,109.8
Cc1cc(OC(C)C(=O)N2CCN(Cc3ccc4c(c3)OCO4)CC2)ccc1Cl (centres undefined),x,x,i,x,x,x,x
O=c1c2c(-c3cccs3)csc2ncn1/N=C/c1ccc(OC(F)F)cc1,x,x,x,x,x,-5.0,x
COC(=O)C(NC(=O)C(c1ccccc1)c1ccccc1)C12CC3CC(CC(C3)C1)C2 (centres undefined),x,x,i,x,x,x,x
CCOC(=O)c1c(NC(=O)CSc2nc(C)cc(C)c2C#N)sc(C(C)=O)c1C,0.6,-0.1,+,3.2,0.3,4.0,80.2
Cc1ccc(O)c(N=CC2=C(O)c3ccccc3C2=O)c1,-0.9,13.4,+,28.4,11.0,-7.0,116.9
CCCOC(=O)C1=C(C)NC2=C(C(=O)CCC2)C1c1cccc(OC)c1OC (centres undefined),x,-17.1,+,4.7,18.8,6.0,34.2*
CCSc1sccc1C1C(C#N)=C(N)N(c2cccnc2)C2=C1C(=O)CCC2 (centres undefined),2.9,-8.1,+,5.5,-1.4,-1.0,113.5
O=C(NCc1ccco1)c1cc2nc(-c3ccc4c(c3)OCO4)cc(C(F)(F)F)n2n1,-12.9,-7.5,+,-9.8,14.5,-11.0,56.1*
CCn1c(SCC(=O)Nc2nccs2)nnc1-c1ccc(S(=O)(=O)N2CCCCCC2)cc1,x,x,x,x,x,-5.0,x
CCCCn1c2c(c3ccccc31)CCc1nonc1-2,0.4,-5.7,+,50.2,14.3,x,50.5*
O=c1c(O)c(-c2ccc(O)cc2O)oc2cc(O)cc(O)c12,8.1,-6.7,x,7.5,14.2,x,x
CCn1c(=O)cc(OCC(=O)N2CCN(C(=O)c3ccco3)CC2)c2ccccc21,13.0,0.6,i,-8.6,13.9,-1.0,x
